The source of these data is ChEMBL document CHEMBL1821616, “New insights into the structural requirements for pro-apoptotic agents based on 2,4-diaminoquinazoline, 2,4-diaminopyrido[2,3-d]pyrimidine and 2,4-diaminopyrimidine derivatives” (Eur J Med Chem, 2011).

pIC50: −log10 of the molar value. Calls of active or inactive are those of the source. The calls are words filed in the database; no cut-off is given here. Bounds are passed on as bounds.

The nature of data set [1]: Cytotoxicity against human CRL11233 cells assessed as cell survival at 20 to 100 uM after 72 hrs by neutral red dye assay. In kind it is cell-based. Particulars: read-out: Survival. The procedure, abridged:
(§1)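 The non-tumoral lines were grown with 10% FBS plus penicillin/streptomycin, as monolayers at 37 °C in 5% CO2: CRL-8799 in MEG medium and CRL-11233 in BEGM. Compounds in DMSO (≤0.5% v/v final) were applied for 72 h. Survival was read by neutral red uptake against 0.5% DMSO solvent-treated controls, as the mean of triplicates.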

Data set [2] deals with MDA-MB-231. Briefly: Induction of apoptosis in human MDA-MB-231 cells assessed as DNA fragmentation after 24 hrs by ELISA relative to control. In kind it is functional. The procedure, abridged: (§2)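 DNA fragmentation was measured with the Cell Death Detection ELISA Plus kit after treatment of cultured tumour cells. The signal is expressed relative to untreated control cultures, which are set to 1.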

Data set [3] deals with HT-29. In words: Induction of apoptosis in human HT-29 cells assessed as DNA fragmentation after 48 hrs by ELISA relative to camptothecin. In kind it is functional.
The subject of data set [4] is T-24. In words: Cytotoxicity against human T24 cells after 72 hrs by neutral red dye assay. In kind it is functional, cell-based. To be noted: T-24, 72 h. The procedure, abridged:
(§3)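 Human tumour cells were grown as monolayers with 10% FBS and penicillin/streptomycin at 37 °C in 5% CO2 (HT-29 and T-24 in McCoy's, MDA-MB-231 in Leibovitz). They were exposed to compound in DMSO (≤0.5% v/v final) at screening concentrations of 20 and 100 μM for 72 h and read by neutral red uptake. Survival is relative to cells given DMSO only, in triplicate.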

The test system of data set [5] is HT-29. Briefly: Cytotoxicity against human HT-29 cells after 72 hrs by neutral red dye assay. In kind it is functional, cell-based. To be noted: HT-29, 72 h. The procedure, abridged:
as §3

Data set [6] relates to HT-29. Briefly: Cytotoxicity against human HT-29 cells assessed as cell survival at 100 uM after 72 hrs by neutral red dye assay. In kind it is functional. Particulars: HT-29, 72 h, read-out: Survival. The procedure, abridged:
(§4)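 HT-29 and T-24 cells were grown in McCoy's medium and MDA-MB-231 in Leibovitz, each with 10% FBS plus penicillin/streptomycin, as monolayers at 37 °C in 5% CO2. Compounds in DMSO (≤0.5% v/v final) were applied for 72 h. Survival was read by neutral red uptake against 0.5% DMSO-treated cells, as the mean of triplicates.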

Data set [7] deals with T-24. Briefly: Induction of apoptosis in human T24 cells assessed as DNA fragmentation after 48 hrs by ELISA relative to camptothecin. In kind it is functional.
Data set [8] deals with MDA-MB-231. In words: Cytotoxicity against human MDA-MB-231 cells assessed as cell survival at 100 uM after 72 hrs by neutral red dye assay. In kind it is functional. To be noted: MDA-MB-231, 72 h, read-out: Survival. The procedure, abridged:
as §4

The subject of data set [9] is MDA-MB-231. Briefly: Cytotoxicity against human MDA-MB-231 cells after 72 hrs by neutral red dye assay. It is filed as functional, cell-based. To be noted: MDA-MB-231, 72 h. The procedure, abridged: as §3
The test system of data set [10] is T-24. Briefly: Induction of apoptosis in human T24 cells assessed as DNA fragmentation after 48 hrs by ELISA relative to control. In kind it is functional. The procedure, abridged:
as §2

Data set [11] deals with T-24. Briefly: Cytotoxicity against human T24 cells assessed as cell survival at 100 uM after 72 hrs by neutral red dye assay. In kind it is functional. Particulars: T-24, 72 h, read-out: Survival. The procedure, abridged: as §4
In data set [12] the test system is HT-29. Briefly: Induction of apoptosis in human HT-29 cells assessed as DNA fragmentation after 48 hrs by ELISA relative to control. It is filed as functional. The procedure, abridged: as §2
The nature of data set [13]: Cytotoxicity against human CRL8799 cells assessed as cell survival at 20 to 100 uM after 72 hrs by neutral red dye assay. In kind it is cell-based. Particulars: read-out: Survival. The procedure, abridged: as §1

In the case of `c1ccc(CNc2ccnc(NCc3ccccc3)n2)cc1`, the viability at 72 h, up to 100 µM in data set [1] came out at 0%; in data set [13], 22%. The outcome with MDA-MB-231 [2] was inactive. Moreover, the “fold change (FC)” value is recorded as 2.3 with HT-29 [3], 2.3 with T-24 [7], 6 in the data set with T-24 [10] and 7.4 in the data set on HT-29 [12]. Moreover, the negative logarithm of the IC50 (pIC50) in the data set on T-24 [4] was 5.21; in the data set on HT-29 [5] it was 4.76; with MDA-MB-231 [9] it was 5.72. Further, the viability at 100 µM in the data set with HT-29 [6], in the data set with MDA-MB-231 [8] and in the data set with T-24 [11] was under 45% throughout.
